The source of these data is ChEMBL document CHEMBL1156074, “Diazo transfer-click reaction route to new, lipophilic teicoplanin and ristocetin aglycon derivatives with high antibacterial and anti-influenza virus activity: an aggregation and receptor binding study” (J Med Chem, 2009).

In brackets after ≈: the same amount, converted by molar mass. Activity calls are given as the source filed them.

For assay [1], the system named is Enterococcus faecalis. In words: Bactericidal activity against vancomycin-resistant and teicoplanin-sensitive Enterococcus faecalis ATCC 51299 harboring vanB gene after overnight incubation. It counts as functional.
Assay [2] concerns Staphylococcus epidermidis. In words: Antibacterial activity against Staphylococcus epidermidis after 18 hrs by broth microdilution method. The class given is functional. (Dilution methods test growth across graded concentrations, often in twofold steps.)
Assay [3] has as its system Enterococcus faecalis. The assay can be described thus: Bactericidal activity against vancomycin and teicoplanin-sensitive Enterococcus faecalis ATCC 29212 after overnight incubation. The class given is functional.
The subject of assay [4] is Enterococcus faecalis. The assay can be described thus: Antibacterial activity against vancomycin and teicoplanin-resistant Enterococcus faecalis 15376 harboring vanA gene after 18 hrs by broth microdilution method. Conditions: Enterococcus faecalis, 15376, 18 h. It counts as functional.
Assay [5] concerns Enterococcus faecalis. The assay can be described thus: Antibacterial activity against vancomycin-resistant and teicoplanin-sensitive Enterococcus faecalis ATCC 51299 harboring vanB gene after 18 hrs by broth microdilution method. The note with it: ATCC 51299, 18 h. It counts as functional.
Assay [6] concerns Enterococcus faecalis. In words: Antibacterial activity against vancomycin and teicoplanin-sensitive Enterococcus faecalis ATCC 29212 after 18 hrs by broth microdilution method. The note with it: ATCC 29212, 18 h. It counts as functional.
In assay [7] the test system is Bacillus subtilis. The assay can be described thus: Bactericidal activity against Bacillus subtilis ATCC 6633 after overnight incubation. It counts as functional.
Assay [8] relates to Staphylococcus aureus. The assay can be described thus: Antibacterial activity against methicillin-sensitive Staphylococcus aureus ATCC 29213 after 18 hrs by broth microdilution method. The class given is functional. Conditions: ATCC 29213, 18 h.
Assay [9] has as its system Staphylococcus aureus. The assay can be described thus: Antibacterial activity against methicillin-sensitive Staphylococcus aureus ATCC 33591 after 18 hrs by broth microdilution method. The class given is functional. The note with it: ATCC 33591, 18 h.
Assay [10] relates to Bacillus subtilis. In words: Antibacterial activity against Bacillus subtilis ATCC 6633 after 18 hrs by broth microdilution method. The class given is functional. Conditions: ATCC 6633, 18 h.
The subject of assay [11] is Enterococcus faecalis. The assay can be described thus: Bactericidal activity against vancomycin and teicoplanin-resistant Enterococcus faecalis 15376 harboring vanA gene after overnight incubation. The class given is functional.
Assay [12] concerns Staphylococcus aureus. The assay can be described thus: Bactericidal activity against methicillin-sensitive Staphylococcus aureus ATCC 33591 after overnight incubation. It counts as functional.
Assay [13] concerns Staphylococcus epidermidis. In words: Antibacterial activity against biofilm of Staphylococcus epidermidis ATCC 35984 after 18 hrs by broth microdilution method. Conditions: RP62A. The class given is functional.
Assay [14] relates to Staphylococcus aureus. In words: Bactericidal activity against methicillin-sensitive Staphylococcus aureus ATCC 29213 after overnight incubation. It counts as functional.
Assay [15] relates to Influenza A virus. In words: Antiviral activity against Influenza A virus (A/Puerto Rico/8/34(H1N1)) assessed as inhibition of virus-induced cytopathic effect at highest concentration by cell-based assay. The class given is functional, organism-based. The note with it: A/Puerto Rico/8/1934(H1N1). In outline: (§1)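 Virus-induced cytopathic effect is scored visually in infected cell cultures. EC50 is defined as the compound concentration producing 50% inhibition of the CPE. A compound is recorded as not active when there is no inhibition at the highest concentration tested or at a subtoxic concentration.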

Assay [16] relates to Influenza A virus. In words: Antiviral activity against Influenza A virus (A/Puerto Rico/8/34(H1N1)) assessed as cell viability at subtoxic concentration by cell-based MTS assay. It counts as functional, organism-based. Conditions: A/Puerto Rico/8/1934(H1N1). A general note: Formazan colour is commonly taken as a measure of viable cells.
Assay [17] concerns Staphylococcus epidermidis. The assay can be described thus: Bactericidal activity against biofilm of Staphylococcus epidermidis ATCC 35984 after overnight incubation. It counts as functional. The note with it: RP62A.
Assay [18] has as its system Influenza B virus. In words: Antiviral activity against Influenza B virus (B/Hong Kong/5/72) assessed as cell viability at subtoxic concentration by cell-based MTS assay. The class given is functional. Conditions: B/Hong Kong/05/1972.
The test system of assay [19] is H3N2 subtype. The assay can be described thus: Antiviral activity against Influenza A virus (A/Hong Kong/7/87(H3N2)) assessed as cell viability at subtoxic concentration by cell-based MTS assay. It counts as functional, organism-based. The note with it: A/Hong Kong/7/1987(H3N2).
Assay [20] relates to Staphylococcus epidermidis. The assay can be described thus: Bactericidal activity against Staphylococcus epidermidis after overnight incubation. The class given is functional.
The test system of assay [21] is Influenza B virus. The assay can be described thus: Antiviral activity against Influenza B virus (B/Hong Kong/5/72) assessed as inhibition of virus-induced cytopathic effect at highest concentration by cell-based assay. It counts as functional. The note with it: B/Hong Kong/05/1972. Summed up: as §1
(In general: Protection from cytopathic effect is a common read-out in antiviral testing.)

Assay [22] relates to H3N2 subtype. The assay can be described thus: Antiviral activity against Influenza A virus (A/Hong Kong/7/87(H3N2)) assessed as inhibition of virus-induced cytopathic effect at highest concentration by cell-based assay. The class given is functional, organism-based. The note with it: A/Hong Kong/7/1987(H3N2). In outline: as §1

Regarding `CC(=O)N[C@H]1[C@H](O[C@@H]2c3ccc(c(Cl)c3)Oc3cc4cc(c3O)Oc3ccc(cc3Cl)C[C@H]3NC(=O)[C@H](n5cc(COc6ccc(-c7ccccc7)cc6)nn5)c5ccc(O)c(c5)Oc5cc(O)cc(c5)[C@H](NC3=O)C(=O)N[C@H]4C(=O)N[C@H]3C(=O)N[C@@H]2C(=O)N[C@@H](C(=O)O)c2cc(O)cc(O)c2-c2cc3ccc2O)O[C@H](CO)[C@@H](O)[C@@H]1O`, the MBC against Enterococcus faecalis [1], against Enterococcus faecalis [3], in the assay with Bacillus subtilis [7], in the assay on Enterococcus faecalis [11], against Staphylococcus aureus [12] and against Staphylococcus aureus [14] was 0.25 µg/mL (≈ 0.153 µM) in each case. Moreover, the MIC (in assay [2]; against Enterococcus faecalis [4]; in the assay on Enterococcus faecalis [5]; with Enterococcus faecalis [6]; against Staphylococcus aureus [8]; against Staphylococcus aureus [9]) was 0.5 µg/mL (≈ 0.306 µM) throughout. Besides, the MIC (against Bacillus subtilis [10]; in [13]) was 0.5 µg/mL (≈ 0.306 µM) in each case.
Take `CC(=O)N[C@H]1[C@H](O[C@@H]2c3ccc(c(Cl)c3)Oc3cc4cc(c3O)Oc3ccc(cc3Cl)C[C@H]3NC(=O)[C@H](N=[N+]=[N-])c5ccc(O)c(c5)Oc5cc(O)cc(c5)[C@H](NC3=O)C(=O)N[C@H]4C(=O)N[C@H]3C(=O)N[C@@H]2C(=O)N[C@@H](C(=O)O)c2cc(O)cc(O)c2-c2cc3ccc2O)O[C@H](CO)[C@@H](O)[C@@H]1O`: the inhibition result in the assay on Influenza A virus [15], with Influenza A virus [16], in the assay with Influenza B virus [18], in the assay on H3N2 subtype [19], in the assay with Influenza B virus [21] and in the assay with H3N2 subtype [22] was “inactive” in each case. Besides, the MBC worked out at 32 µg/mL (≈ 22.4 µM) in the assay on Enterococcus faecalis [1]; 32 µg/mL (≈ 22.4 µM) with Enterococcus faecalis [3]; 16 µg/mL (≈ 11.2 µM) in assay [17]; 32 µg/mL (≈ 22.4 µM) against Bacillus subtilis [7]; 4 µg/mL (≈ 2.8 µM) in assay [20]; 2 µg/mL (≈ 1.4 µM) in the assay on Staphylococcus aureus [12]. This molecule came in with an MBC with Staphylococcus aureus [14] of 8 µg/mL (≈ 5.6 µM). The MIC in assay [2] is 4 µg/mL (≈ 2.8 µM); with Enterococcus faecalis [4] it was > 256 µg/mL; against Enterococcus faecalis [5], 64 µg/mL (≈ 44.8 µM); with Enterococcus faecalis [6], 32 µg/mL (≈ 22.4 µM); with Staphylococcus aureus [8], 8 µg/mL (≈ 5.6 µM); against Staphylococcus aureus [9], 4 µg/mL (≈ 2.8 µM). Moreover, the MIC in the assay on Bacillus subtilis [10] worked out at 64 µg/mL (≈ 44.8 µM); in [13] it was 16 µg/mL (≈ 11.2 µM).
Turning to `COC(=O)[C@H]1NC(=O)[C@H]2NC(=O)[C@H](NC(=O)[C@@H]3NC(=O)[C@H]4NC(=O)[C@H](NC(=O)[C@H](N=[N+]=[N-])c5ccc(O)c(c5)Oc5cc4cc(O)c5C)[C@H](O)c4ccc(cc4)Oc4cc3cc(c4O)Oc3ccc(cc3)[C@H]2O)c2ccc(O)c(c2)-c2c(O)cc(O)cc21`, the MBC amounted to 64 µg/mL (≈ 53.3 µM) in the assay with Enterococcus faecalis [1]; 8 µg/mL (≈ 6.67 µM) against Enterococcus faecalis [3]; 8 µg/mL (≈ 6.67 µM) in assay [17]; 1 µg/mL (≈ 0.833 µM) in the assay with Bacillus subtilis [7]; 16 µg/mL (≈ 13.3 µM) in assay [20]; 1 µg/mL (≈ 0.833 µM) against Staphylococcus aureus [12]. Besides, in the assay on Staphylococcus aureus [14], the MBC stood at 2 µg/mL (≈ 1.67 µM). Further, the MIC in assay [2] is 16 µg/mL (≈ 13.3 µM); in the assay with Enterococcus faecalis [4], > 256 µg/mL; with Enterococcus faecalis [5] it was 128 µg/mL (≈ 107 µM); against Enterococcus faecalis [6], 16 µg/mL (≈ 13.3 µM); against Staphylococcus aureus [8], 2 µg/mL (≈ 1.67 µM); with Staphylococcus aureus [9] it was 2 µg/mL (≈ 1.67 µM). The MIC with Bacillus subtilis [10] is 4 µg/mL (≈ 3.33 µM); in assay [13], 16 µg/mL (≈ 13.3 µM).
For the molecule `COC(=O)[C@@H]1NC(=O)[C@H]2NC(=O)[C@H](NC(=O)[C@@H]3NC(=O)[C@H]4NC(=O)[C@H](NC(=O)[C@H](n5cc(COc6ccc(-c7ccccc7)cc6)nn5)c5ccc(O)c(c5)Oc5cc4cc(O)c5C)[C@H](O)c4ccc(cc4)Oc4cc3cc(c4O)Oc3ccc(cc3)[C@H]2O)c2ccc(O)c(c2)-c2c(O)cc(O)cc21`, the inhibition entry with Influenza A virus [15], with Influenza A virus [16], in the assay on Influenza B virus [18], in the assay with H3N2 subtype [19], in the assay on Influenza B virus [21] and in the assay on H3N2 subtype [22] was “inactive” throughout. Further, the MIC (in assay [2]; in the assay on Enterococcus faecalis [4]; against Enterococcus faecalis [5]; against Enterococcus faecalis [6]; in the assay with Staphylococcus aureus [8]; against Staphylococcus aureus [9]) was > 256 µg/mL in each case. For the same molecule, the MIC (against Bacillus subtilis [10]; in assay [13]) was > 256 µg/mL throughout.
